The values below come from ChEMBL document CHEMBL4376872, “Scaffold Hopping of Natural Product Evodiamine: Discovery of a Novel Antitumor Scaffold with Excellent Potency against Colon Cancer” (J Med Chem, 2020).

By IC50 is commonly meant the concentration that gives 50% inhibition. Broadly, the inhibition is the drop in the measured response relative to a control, in per cent.

For test [1], the system named is A549. Briefly: Antiproliferative activity against human A549 cells assessed as reduction in cell viability incubated for 72 hrs by CCK8 assay. It is filed as functional, cell-based. Particulars: A549, 72 h. In general terms: Formazan colour is commonly taken as a measure of viable cells.
Test [2] deals with HCT-116. The test is described as follows: Cell cycle arrest in human HCT116 cells assessed as accumulation in S phase at 4 nM incubated for 24 hrs by propidium iodide staining based flow cytometry (reference value: 42.31 %). The test is classed as functional. On the technique in general: In flow cytometry, cells or beads pass a laser one at a time.
Test [3] concerns the target T1, DNA topoisomerase 1 (Escherichia coli (strain K12)) (UniProt P06612).
T1 sequence (whole entry): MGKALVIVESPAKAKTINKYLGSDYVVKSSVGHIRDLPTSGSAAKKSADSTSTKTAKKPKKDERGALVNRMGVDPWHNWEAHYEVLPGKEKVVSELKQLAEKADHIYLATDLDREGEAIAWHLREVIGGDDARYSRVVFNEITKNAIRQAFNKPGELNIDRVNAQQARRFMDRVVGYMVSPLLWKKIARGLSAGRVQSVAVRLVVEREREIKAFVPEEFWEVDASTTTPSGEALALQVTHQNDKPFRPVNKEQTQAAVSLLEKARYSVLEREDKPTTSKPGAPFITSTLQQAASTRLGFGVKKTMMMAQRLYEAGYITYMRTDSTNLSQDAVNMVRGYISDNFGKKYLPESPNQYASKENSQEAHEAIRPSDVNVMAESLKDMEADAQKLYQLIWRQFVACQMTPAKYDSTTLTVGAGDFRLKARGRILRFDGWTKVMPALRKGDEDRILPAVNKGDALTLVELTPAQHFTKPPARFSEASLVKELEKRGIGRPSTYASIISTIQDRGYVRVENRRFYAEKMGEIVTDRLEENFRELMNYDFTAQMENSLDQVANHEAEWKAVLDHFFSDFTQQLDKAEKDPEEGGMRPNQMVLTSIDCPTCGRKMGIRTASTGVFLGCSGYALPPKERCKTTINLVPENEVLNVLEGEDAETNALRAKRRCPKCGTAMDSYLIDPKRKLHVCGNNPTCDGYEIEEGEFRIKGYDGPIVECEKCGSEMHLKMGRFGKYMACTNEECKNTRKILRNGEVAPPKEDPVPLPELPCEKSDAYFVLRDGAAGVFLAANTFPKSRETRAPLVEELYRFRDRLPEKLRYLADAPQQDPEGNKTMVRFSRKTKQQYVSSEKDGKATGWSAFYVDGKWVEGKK
The test is described as follows: Inhibition of Escherichia coli Top1 assessed as decrease in relaxation of supercoiled pBR322 plasmid DNA at 100 uM using supercoiled pBR322 plasmid DNA as substrate incubated for 15 mins by agarose gel electrophoresis analysis.

The subject of test [4] is HCT-116. The test is described as follows: Cell cycle arrest in human HCT116 cells assessed as accumulation in G2 phase at 4 nM incubated for 24 hrs by propidium iodide staining based flow cytometry (reference value: 12.52 %). The test is classed as functional.
In test [5] the target is DNA topoisomerase 2-alpha (Homo sapiens) (UniProt P11388). The test is described as follows: Inhibition of human Top2alpha assessed as decrease in relaxation of supercoiled pBR322 plasmid DNA at 100 uM using supercoiled pBR322 plasmid DNA as substrate incubated for 30 mins by agarose gel electrophoresis analysis.
Test [6] is described as follows: Antiproliferative activity against human MV-3 cells assessed as reduction in cell viability incubated for 72 hrs by CCK8 assay. It is filed as functional, cell-based. Particulars: MV-3, 72 h.
The subject of test [7] is Tyrosine-protein kinase ABL1 (Homo sapiens), P00519 [T315I]. Briefly: Inhibition of Abl T315I mutant (unknown origin) using Abltide as substrate at 5 uM incubated for 40 mins in presence of 10 uM ATP by kiase-Glo luminescence assay relative to control.
Test [8] concerns the target Tubulin (Homo sapiens) (UniProt P68371+Q9H4B7+P0DPH7+P68366+Q13509+Q71U36+P04350+Q3ZCM7+P07437+P68363+Q9BQE3+Q6PEY2+Q13885+Q9BVA1+Q9BUF5). The test is described as follows: Inhibition of tubulin polymerization in human HCT116 cells assessed as disruption of microtubule by measuring clustered microtubule arrangement in cytosol around the nucleus at 0.4 to 10 uM incubated for 12 hrs by immunofluorescence based analysis. It is filed as cell-based. The procedure, abridged: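 HCT116 cells were exposed to several concentrations for 12 h, with paclitaxel as the control. Nuclei were stained with DAPI and microtubules with mouse anti-α-tubulin. Microtubule organization was imaged by laser confocal microscopy.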

Test [9] has as its system HCT-116. Briefly: Antiproliferative activity against human HCT116 cells assessed as reduction in cell viability incubated for 72 hrs by CCK8 assay. The test is classed as functional, cell-based. Particulars: HCT-116, 72 h.
Test [10] concerns the target Lysine-specific demethylase 6B (Homo sapiens) (UniProt O15054). Briefly: Inhibition of JMJD3 (unknown origin) using biotinylated histone H3 peptide as substrate at 5 uM incubated for 60 mins by AlphaScreen assay relative to control. For orientation: In Alpha technology, singlet oxygen from a donor bead excites a nearby acceptor bead.
The target in test [11] is Protein mono-ADP-ribosyltransferase PARP12 (Homo sapiens) (UniProt Q9H0J9). The test is described as follows: Inhibition of PARP12 (unknown origin) using biotin-NAD+, NAD+ and sIDNA as substrate at 5 uM incubated for 1 hr by ELISA relative to control.
The target in test [12] is Tubulin (Sus scrofa, UniProt P02554+P02550). The test is described as follows: (§1) Inhibition of porcine brain tubulin polymerization measured at 1 min interval over 20 mins by absorbance based assay.
In test [13] the target is Tubulin (Sus scrofa) (UniProt P02554+P02550). The test is described as §1.
Test [14] relates to MDA-MB-435. Briefly: Antiproliferative activity against human MDA-MB-435 cells assessed as reduction in cell viability incubated for 72 hrs by CCK8 assay. It is filed as functional, cell-based. The note with it: MDA-MB-435, 72 h.
Test [15] has as its system HCT-116. The test is described as follows: Cell cycle arrest in human HCT116 cells assessed as accumulation in G1 phase at 12 nM incubated for 24 hrs by propidium iodide staining based flow cytometry (reference value: 45.18 %). It is filed as functional.
Test [16] is described as follows: Antiproliferative activity against human SW579 cells assessed as reduction in cell viability incubated for 72 hrs by CCK8 assay. The test is classed as functional, cell-based. Particulars: SW579, 72 h.
The target in test [17] is Epidermal growth factor receptor (Homo sapiens) (UniProt P00533). The test is described as follows: Inhibition of EGFR (unknown origin) using poly (Glu, Tyr) as substrate at 5 uM incubated for 40 mins in presence of 10 uM ATP by kiase-Glo luminescence assay relative to control.
For test [18], the target named is cAMP-dependent protein kinase catalytic subunit alpha (Homo sapiens) (UniProt P17612). Briefly: Inhibition of PKAC-alpha (unknown origin) using CREBtide as substrate at 5 uM incubated for 40 mins in presence of 10 uM ATP by kiase-Glo luminescence assay relative to control.
For test [19], the target named is Protein arginine N-methyltransferase 1 (Homo sapiens) (UniProt Q99873). Briefly: Inhibition of PRMT1 (unknown origin) using plate-coated histone as substrate at 5 uM incubated for 90 mins in presence of 0.5 uM SAM by AlphaScreen assay relative to control.
The subject of test [20] is NCI-H446. The test is described as follows: Antiproliferative activity against human NCI-H446 cells assessed as reduction in cell viability incubated for 72 hrs by CCK8 assay. It is filed as functional, cell-based. The note with it: NCI-H446, 72 h.

Structures are written as SMILES. Activity calls are given as the source filed them. The rule behind the calls is not given here. A value given as a limit tells only on which side of the number the result lay.

Sequence of Lysine-specific demethylase 6B (Homo sapiens) (O15054 whole entry): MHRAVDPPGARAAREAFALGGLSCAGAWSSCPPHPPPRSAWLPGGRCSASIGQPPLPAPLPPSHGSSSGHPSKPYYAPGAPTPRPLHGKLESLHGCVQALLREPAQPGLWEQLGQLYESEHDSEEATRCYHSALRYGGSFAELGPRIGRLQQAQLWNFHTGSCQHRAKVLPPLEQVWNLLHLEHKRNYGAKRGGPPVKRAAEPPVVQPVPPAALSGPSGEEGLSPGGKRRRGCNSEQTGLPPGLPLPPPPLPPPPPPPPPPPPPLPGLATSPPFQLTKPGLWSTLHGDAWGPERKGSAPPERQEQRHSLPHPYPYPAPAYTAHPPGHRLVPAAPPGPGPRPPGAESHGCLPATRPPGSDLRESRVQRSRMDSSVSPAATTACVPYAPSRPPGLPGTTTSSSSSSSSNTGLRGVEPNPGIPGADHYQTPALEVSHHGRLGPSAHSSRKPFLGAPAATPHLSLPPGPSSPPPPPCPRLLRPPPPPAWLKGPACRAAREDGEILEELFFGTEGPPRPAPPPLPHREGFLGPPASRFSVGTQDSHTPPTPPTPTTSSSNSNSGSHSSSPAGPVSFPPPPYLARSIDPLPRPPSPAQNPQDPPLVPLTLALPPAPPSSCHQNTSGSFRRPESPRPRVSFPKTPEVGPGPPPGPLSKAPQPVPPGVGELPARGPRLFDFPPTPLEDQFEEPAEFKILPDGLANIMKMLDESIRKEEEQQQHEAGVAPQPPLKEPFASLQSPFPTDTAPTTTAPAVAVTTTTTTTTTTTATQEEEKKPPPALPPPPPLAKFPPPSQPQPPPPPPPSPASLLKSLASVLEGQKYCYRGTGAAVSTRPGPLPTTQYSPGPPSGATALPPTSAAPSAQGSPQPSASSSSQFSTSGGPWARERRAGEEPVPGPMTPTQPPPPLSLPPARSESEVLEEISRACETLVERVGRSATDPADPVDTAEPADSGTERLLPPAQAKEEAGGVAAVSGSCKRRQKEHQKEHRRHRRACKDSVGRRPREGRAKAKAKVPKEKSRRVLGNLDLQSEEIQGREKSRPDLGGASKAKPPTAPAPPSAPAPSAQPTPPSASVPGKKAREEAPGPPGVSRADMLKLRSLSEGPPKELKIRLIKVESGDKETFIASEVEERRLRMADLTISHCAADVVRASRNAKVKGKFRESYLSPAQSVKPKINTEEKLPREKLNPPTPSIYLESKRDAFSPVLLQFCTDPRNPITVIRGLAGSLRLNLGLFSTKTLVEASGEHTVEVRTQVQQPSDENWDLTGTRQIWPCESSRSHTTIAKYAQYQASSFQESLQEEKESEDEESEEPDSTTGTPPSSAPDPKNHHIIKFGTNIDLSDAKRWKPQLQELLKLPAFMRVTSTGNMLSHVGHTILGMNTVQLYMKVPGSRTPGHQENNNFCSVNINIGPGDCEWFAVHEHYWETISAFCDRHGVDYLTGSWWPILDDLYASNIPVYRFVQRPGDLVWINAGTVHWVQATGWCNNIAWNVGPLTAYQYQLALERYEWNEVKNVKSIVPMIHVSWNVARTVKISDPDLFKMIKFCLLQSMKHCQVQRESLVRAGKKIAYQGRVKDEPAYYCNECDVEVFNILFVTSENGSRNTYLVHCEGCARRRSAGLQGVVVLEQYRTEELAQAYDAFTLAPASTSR
Sequence of Tubulin (Sus scrofa) (P02550 whole entry, looked up): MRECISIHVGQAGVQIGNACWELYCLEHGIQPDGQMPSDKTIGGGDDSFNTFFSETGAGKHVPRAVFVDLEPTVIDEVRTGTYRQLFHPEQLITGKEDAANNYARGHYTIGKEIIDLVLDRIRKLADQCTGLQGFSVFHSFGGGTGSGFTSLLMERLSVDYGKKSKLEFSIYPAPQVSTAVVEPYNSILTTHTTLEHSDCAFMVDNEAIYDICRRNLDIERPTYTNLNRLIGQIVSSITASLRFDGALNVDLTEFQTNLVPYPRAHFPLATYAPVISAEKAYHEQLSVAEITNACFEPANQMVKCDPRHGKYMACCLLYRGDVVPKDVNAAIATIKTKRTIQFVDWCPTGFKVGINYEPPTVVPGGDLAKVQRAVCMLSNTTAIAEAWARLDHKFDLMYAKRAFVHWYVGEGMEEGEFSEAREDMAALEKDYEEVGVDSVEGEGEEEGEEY
Sequence of Tubulin (Sus scrofa) (P02554 whole entry, looked up): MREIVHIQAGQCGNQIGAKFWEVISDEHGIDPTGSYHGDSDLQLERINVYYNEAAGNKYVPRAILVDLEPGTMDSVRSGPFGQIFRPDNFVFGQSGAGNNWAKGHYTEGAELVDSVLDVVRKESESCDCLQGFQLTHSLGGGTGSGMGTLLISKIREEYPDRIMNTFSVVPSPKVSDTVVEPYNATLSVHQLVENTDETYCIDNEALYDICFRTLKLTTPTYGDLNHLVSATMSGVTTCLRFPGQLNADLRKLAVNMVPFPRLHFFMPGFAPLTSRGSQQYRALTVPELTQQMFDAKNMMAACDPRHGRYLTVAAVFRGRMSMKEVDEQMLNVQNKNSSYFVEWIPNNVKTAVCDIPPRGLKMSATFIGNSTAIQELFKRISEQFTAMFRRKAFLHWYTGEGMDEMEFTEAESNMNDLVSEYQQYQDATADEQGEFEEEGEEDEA
Sequence of DNA topoisomerase 2-alpha (Homo sapiens) (P11388 whole entry): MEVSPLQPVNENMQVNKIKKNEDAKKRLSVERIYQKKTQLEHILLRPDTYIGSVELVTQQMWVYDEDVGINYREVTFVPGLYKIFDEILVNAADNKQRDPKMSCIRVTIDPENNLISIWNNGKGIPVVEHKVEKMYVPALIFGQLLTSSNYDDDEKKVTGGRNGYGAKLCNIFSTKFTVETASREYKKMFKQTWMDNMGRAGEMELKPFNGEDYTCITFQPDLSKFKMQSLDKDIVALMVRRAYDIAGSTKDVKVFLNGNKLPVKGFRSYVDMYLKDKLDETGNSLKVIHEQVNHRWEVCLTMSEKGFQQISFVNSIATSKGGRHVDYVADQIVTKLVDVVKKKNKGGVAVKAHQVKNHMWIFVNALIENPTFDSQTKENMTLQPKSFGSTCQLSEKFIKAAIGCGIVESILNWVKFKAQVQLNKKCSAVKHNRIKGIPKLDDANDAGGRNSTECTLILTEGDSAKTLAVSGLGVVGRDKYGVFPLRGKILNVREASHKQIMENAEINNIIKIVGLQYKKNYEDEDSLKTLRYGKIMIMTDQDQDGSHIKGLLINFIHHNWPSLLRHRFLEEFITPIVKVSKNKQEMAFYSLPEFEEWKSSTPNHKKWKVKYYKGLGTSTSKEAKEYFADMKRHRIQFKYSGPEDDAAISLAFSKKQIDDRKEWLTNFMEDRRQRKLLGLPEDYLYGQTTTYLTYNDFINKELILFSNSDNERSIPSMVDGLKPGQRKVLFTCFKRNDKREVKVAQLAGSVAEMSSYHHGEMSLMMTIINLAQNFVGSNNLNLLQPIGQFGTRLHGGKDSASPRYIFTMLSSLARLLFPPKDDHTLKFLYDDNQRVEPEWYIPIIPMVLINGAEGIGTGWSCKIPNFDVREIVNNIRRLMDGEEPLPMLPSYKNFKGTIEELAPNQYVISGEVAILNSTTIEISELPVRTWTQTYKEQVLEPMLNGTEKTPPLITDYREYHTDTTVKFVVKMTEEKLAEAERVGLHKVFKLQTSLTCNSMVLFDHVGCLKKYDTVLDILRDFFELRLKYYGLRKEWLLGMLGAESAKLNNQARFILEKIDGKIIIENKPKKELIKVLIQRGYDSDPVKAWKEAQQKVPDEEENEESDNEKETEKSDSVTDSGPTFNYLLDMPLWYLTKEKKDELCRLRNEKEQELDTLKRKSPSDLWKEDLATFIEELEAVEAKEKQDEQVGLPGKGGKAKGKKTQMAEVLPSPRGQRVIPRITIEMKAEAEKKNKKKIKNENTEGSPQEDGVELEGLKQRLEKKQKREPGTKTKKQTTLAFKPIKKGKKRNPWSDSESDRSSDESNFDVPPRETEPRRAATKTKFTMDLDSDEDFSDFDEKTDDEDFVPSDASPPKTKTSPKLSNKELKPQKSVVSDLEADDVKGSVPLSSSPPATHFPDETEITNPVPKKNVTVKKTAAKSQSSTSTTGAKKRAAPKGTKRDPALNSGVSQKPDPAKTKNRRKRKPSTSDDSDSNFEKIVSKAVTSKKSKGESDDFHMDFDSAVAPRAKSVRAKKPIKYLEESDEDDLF
Sequence of Protein arginine N-methyltransferase 1 (Homo sapiens) (Q99873 whole entry, looked up): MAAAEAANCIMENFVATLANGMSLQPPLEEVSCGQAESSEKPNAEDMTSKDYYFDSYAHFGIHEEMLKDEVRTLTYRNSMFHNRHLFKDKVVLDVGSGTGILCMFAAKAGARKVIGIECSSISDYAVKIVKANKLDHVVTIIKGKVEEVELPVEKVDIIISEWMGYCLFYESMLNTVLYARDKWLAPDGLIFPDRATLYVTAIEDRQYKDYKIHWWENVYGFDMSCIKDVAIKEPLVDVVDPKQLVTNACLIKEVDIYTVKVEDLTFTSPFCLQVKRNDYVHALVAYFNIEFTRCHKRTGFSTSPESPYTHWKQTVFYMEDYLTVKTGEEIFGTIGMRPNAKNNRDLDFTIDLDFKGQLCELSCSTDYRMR

With `COc1ccc2c(c1)cc1n2CCN2C(=O)c3cc(F)ccc3N(C)C12` (stereo not given), the IC50 was 159 µM in test [1]; 400 nM in test [6]; 2 nM in test [9]; 26.3 µM in test [12]; 1000 nM in test [14]; 6.1 µM in [16]. For the same compound, the 50% inhibitory concentration (IC50) in test [20] is greater than 200 µM. Further, the Activity turned out to be 39.26% in test [2], 17.73% in [4] and 24.07% in test [15]. Besides, the inhibition entry in test [3] and in test [8] was “Active” each time. The inhibition result in [5] was “inactive”. In addition, the inhibition is less than 20% in test [7]; less than 20% in [10]; less than 20% in test [11]; “Dose-dependent effect” in test [13]; less than 20% in test [17]; less than 20% in [18]. Also, the inhibition in test [19] is less than 20%.
